From ChEMBL document CHEMBL5352501, “Catalytic Degraders Effectively Address Kinase Site Mutations in EML4-ALK Oncogenic Fusions” (J Med Chem, 2023)
≈ marks a conversion by molar mass, not a printed value. Calls of active or inactive are those of the source. The rule behind the calls is not given here.

Tests used:
BaF3 [1] = experiment: Antiproliferative activity against mouse Ba/F3 cells stably expressing HiBiT-tagged wild type EML4-ALK variant 3 assessed as cell growth inhibition incubated for 72 hrs by CellTiter-Glo assay; assay type: functional
Outline: (§1)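 Ba/F3 cells stably expressing HiBiT-tagged EML4-ALK v3 (wild type or the named kinase-site mutant) were treated with compound for 72 h. Growth inhibition was reported as log GI50.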

BaF3 [2] = assay type: functional; conditions: Mus musculus, time 72 hrs
BaF3 [3] = experiment: Antiproliferative activity against mouse Ba/F3 cells stably expressing HiBiT-tagged EML4-ALK variant 3 G1202R mutant assessed as cell growth inhibition incubated for 72 hrs by CellTiter-Glo assay; assay type: functional; outline: as §1
BaF3 [4] = assay type: functional; conditions: Mus musculus, time 72 hrs; remark: listed apart in the source
BaF3 [5] = experiment: Antiproliferative activity against mouse Ba/F3 cells stably expressing HiBiT-tagged EML4-ALK variant 3 C1156Y mutant assessed as cell growth inhibition incubated for 72 hrs by CellTiter-Glo assay; assay type: functional; outline: as §1
Mus musculus [6] = assay type: functional, organism-based; conditions: BALB/c, BaF3, dose 10.0 mg/kg, route po, time 14.0 day
Mus musculus [7] = assay type: functional, organism-based; conditions: BALB/c, BaF3, dose 10.0 mg/kg, route po, time 14.0 day; remark: listed apart in the source
BaF3 [8] = assay type: functional; conditions: Mus musculus, route po
[9] = Microsomal stability in human liver microsomes assessed as intrinsic clearance at 1 uM and measured upto 60 mins in presence of NADPH by LC-MS/MSC analysis; assay type: ADME, Microsome; conditions: read-out: CLH
Erythrocyte [10] = experiment: Hemolytic activity in human RBC assessed as hemolysis incubated for 45 mins by absorbance based microplate reader analysis; assay type: toxicity, cell-based; conditions: 0.75 h
Erythrocyte [11] = experiment: Hemolytic activity in mouse RBC assessed as hemolysis incubated for 45 mins by absorbance based microplate reader analysis; assay type: toxicity, cell-based; conditions: 0.75 h
[12] = Oral bioavailability in C57BL/J6 mouse at 10 mg/kg and measured upto 24 hrs by LC-MS/MS analysis; assay type: ADME, organism-based; conditions: in vivo
Outline: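 Mouse PK was run with both oral and intravenous dosing, with 10 mg/kg as the study dose. Oral bioavailability was derived from comparing the two routes.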

[13] = Microsomal stability in human liver microsomes at 1 uM measured upto 60 mins in presence of NADPH by LC-MS/MSC analysis; assay type: ADME, Microsome; conditions: 1 h
HepG2 [14] = experiment: Induction of phospholipidosis in human HepG2 cells assessed as […] incubated for 48 hrs by Hoechst 33342 staining based imaging analysis; assay type: toxicity, cell-based; conditions: hepg2, 48 h
HepG2 [15] = experiment: Cytotoxicity against human HepG2 cells assessed as reduction in cell viability incubated for 48 hrs by Hoechst 33342 staining based imaging analysis; assay type: toxicity; conditions: hepg2, 48 h
[16] = Solubility of the compound in FeSSIF at pH 5.0 incubated for 24 hrs under shaking condition by UPLC-UV/HPLC-UV analysis; assay type: physicochemical
[17] = Plasma protein binding in mouse; assay type: ADME, cell-free
[18] = Plasma protein binding in human; assay type: ADME, cell-free
Mus musculus [19] = assay type: functional, organism-based; conditions: BALB/c, BaF3, dose 10.0 mg/kg, route po, time 14.0 day; remark: listed apart in the source
Mus musculus [20] = assay type: functional, organism-based; conditions: BALB/c, BaF3, dose 10.0 mg/kg, route po, time 14.0 day; remark: listed apart in the source

Structure (SMILES) | GI50 (BaF3 [1]) [nM] | GI50 (BaF3 [2]) [nM] | GI50 (BaF3 [3]) [nM] | GI50 (BaF3 [4]; read-out: pGI50 (converted)) [nM] | GI50 (BaF3 [5]) [nM] | microsomal CLint at 1 µM [9] [µL/min/mg] | further results
C[C@H]1Oc2cc(cnc2N)-c2c(nn(C)c2C#N)CN(C)C(=O)c2ccc(F)cc21 [LORLATINIB] | 3.16 | 50.1 | 100 | 501 | 39.8 | – | Activity (Mus musculus [6]): Active; Activity (Mus musculus [7]): Active; Activity (BaF3 [8]; dose 10.0 mg/kg, time 14.0 day): inactive
COc1cc(N2CCC(N3CCN(C)CC3)CC2)ccc1Nc1ncc(Cl)c(Nc2ccccc2P(C)(C)=O)n1 [BRIGATINIB] | 12.6 | 39.8 | 251 | 200 | 39.8 | – | –
CCc1cc2c(cc1N1CCC(N3CCOCC3)CC1)C(C)(C)c1[nH]c3cc(C#N)ccc3c1C2=O [ALECTINIB] | 12.6 | 79.4 | 398 | 501 | 79.4 | – | –
COc1cc(CCNCCCCCC#Cc2cccc3c2C(=O)N(C2CCC(=O)NC2=O)C3=O)c(C)cc1Nc1ncc(Cl)c(Nc2ccccc2S(=O)(=O)C(C)C)n1 (centres undefined) | – | – | – | – | – | 59 | Activity (Erythrocyte [10]): Toxic; Activity (Erythrocyte [11]): Toxic
CCc1cc2c(cc1N1CCN(CC3CN(c4ccc5c(c4)C(=O)N(C4CCC(=O)NC4=O)C5=O)C3)CC1)C(C)(C)c1[nH]c3cc(C#N)ccc3c1C2=O (centres undefined) | – | – | – | – | – | – | F [12]: 48%; Stability [13]: Stable
COc1cc(C2CCN(CC3CN(c4ccc5c(c4)CN(C4CCC(=O)NC4=O)C5=O)C3)CC2)c(C)cc1Nc1ncc(Cl)c(Nc2ccccc2S(=O)(=O)C(C)C)n1 (centres undefined) | – | – | – | – | – | 25.2 | –
Cc1cc(Nc2ncc(Cl)c(Nc3ccccc3S(=O)(=O)C(C)C)n2)c(OC(C)C)cc1C1CCNCC1 [CERITINIB] | 200 | 158 | 2000 | 501 | 316 | – | Activity (HepG2 [14]): Non-Toxic; Activity (HepG2 [15]): Non-Toxic
COc1cc(C2CCN(CC3CN(c4ccc5c(c4)C(=O)N(C4CCC(=O)NC4=O)C5=O)C3)CC2)c(C)cc1Nc1ncc(Cl)c(Nc2ccccc2S(=O)(=O)C(C)C)n1 (centres undefined) | 3.16 | 3.16 | 19.9 | 10 | 19.9 | 8 | solubility thermodynamic at 24 h [16]: 122 µM (≈ 104 µg/mL); F [12]: 28%; Activity (Erythrocyte [10]): Non-Toxic; Activity (Erythrocyte [11]): Non-Toxic; Activity (HepG2 [14]): Toxic; Activity (HepG2 [15]): Toxic; GI50 (BaF3 [4]; read-out: GI50): 10 nM; PPB [17]: > 99.9%; PPB [18]: > 99.9%; Activity (Mus musculus [19]): Active; Activity (Mus musculus [20]): Active; inhibition in vivo at 10 mg/kg (BaF3 [8]; BaF3, 336 h, time 14 day, read-out: TGI): 33%
